# From ChEMBL document CHEMBL1145683, “Structure-cytotoxicity relationships of some helenanolide-type sesquiterpene lactones” (J Nat Prod, 1997)
# pIC50: −log10 of the molar value.
# Experiments:
# [1] = Cytotoxicity against mouse cloned EN2 cells after 2 hrs by MTT assay; format: functional, cell-based; details: EN2, 2 h
# Procedure, shortened: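 Murine EN2 Ehrlich ascites cells (RPMI 1640, 10% heat-inactivated FBS, exponential growth, >95% trypan blue exclusion), 500 cells/well, exposed 2 h at 37 °C, 5% CO2. Compound washed out in three spin steps, then 72 h further culture. MTT added for 3 h 45 min, formazan dissolved in DMSO, A550 read. IC50 = 50% growth inhibition vs medium-blank-corrected control; mean ± SD, n≥3.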
# [2] = Cytotoxicity against mouse cloned EN2 cells after 72 hrs by MTT assay; format: functional, cell-based; details: EN2, 72 h
# Procedure, shortened: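 EN2 murine cloned Ehrlich ascites line, grown in suspension in RPMI 1640 with 10% heat-inactivated FBS and used in exponential growth. 500 cells/well, continuous 72 h compound exposure at 37 °C, 5% CO2. Stocks 10 mM in EtOH or DMSO. Read-out: MTT reduction over 3 h 45 min, formazan in DMSO, A550. IC50 is 50% growth inhibition relative to control; mean ± SD, n≥3.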
SMILES,pIC50 [1],pIC50 [2]
C/C=C(\C)C(=O)O[C@H]1[C@@H]2[C@H](C)C(=O)O[C@@H]2C[C@@H](C)[C@@H]2[C@@H](O)CC(=O)[C@]21C,< 4.00,4.12
C=C1C(=O)O[C@@H]2C[C@@H](C)[C@@H]3[C@@H](O)C[C@@H](O)[C@@]3(C)[C@@H](OC(=O)/C(C)=C/C)[C@H]12,< 4.00,4.68
C[C@@H]1C[C@H]2OC(=O)[C@@H](C)[C@H]2[C@H](O)[C@]2(C)C(=O)C=C[C@@H]12,3.89,5.19
C=C1C(=O)O[C@H]2C[C@@H](C)[C@@H]3C=CC(=O)[C@@]3(C)[C@H](OC(=O)CC(C)C)[C@H]12,5.27,6.00
C=C1C(=O)O[C@@H]2C[C@@H](C)[C@@H]3C=CC(=O)[C@@]3(C)[C@@H](OC(=O)C(C)C)[C@H]12 [HELENALINISOBUTYRATE],5.89,6.77
CC(=O)O[C@H]1C[C@@H](O)[C@]2(C)[C@@H]1[C@H](C)C[C@H]1OC(=O)[C@@H](C)[C@H]1[C@@H]2O,< 4.00,< 4.00
C=C1C(=O)O[C@@H]2C[C@@H](C)[C@@H]3[C@@H](O)C[C@@H](O)[C@@]3(C)[C@@H](O)[C@H]12,–,4.87
C=C1C(=O)O[C@@H]2C[C@@H](C)[C@@H]3[C@@H](O)C[C@@H](OC(=O)/C(C)=C/C)[C@@]3(C)[C@@H](O)[C@H]12,3.94,4.98
C=C1C(=O)O[C@@H]2C[C@@H](C)[C@@H]3C=CC(=O)[C@@]3(C)[C@@H](OC(C)=O)[C@H]12 [ANGUSTIBALIN],5.89,6.66
C=C1C(=O)O[C@@H]2C[C@@H](C)[C@@H]3[C@@H](OC(C)=O)C[C@@H](O)[C@@]3(C)[C@@H](O)[C@H]12 [CHAMISSONOLIDE],3.97,5.12
C=C1C(=O)O[C@@H]2C[C@@H](C)[C@@H]3[C@@H](O)CC(=O)[C@@]3(C)[C@@H](OC(=O)/C(C)=C/C)[C@H]12 [ARNIFOLIN],4.21,5.40
CC(C)CC(=O)O[C@H]1[C@@H]2[C@H](C)C(=O)O[C@@H]2C[C@@H](C)[C@@H]2C=CC(=O)[C@]21C,4.70,5.77
C=C1C(=O)O[C@@H]2C[C@@H](C)[C@@H]3C=CC(=O)[C@@]3(C)[C@@H](O)[C@H]12 [HELENALIN],5.62,6.41
C=C1C(=O)O[C@@H]2C[C@@H](C)[C@@H]3C=CC(=O)[C@@]3(C)[C@@H](OC(=O)/C(C)=C/C)[C@H]12,5.28,6.00
C=C1C(=O)O[C@@H]2C[C@@H](C)[C@@H]3[C@@H](OC(C)=O)C[C@@H](O)[C@@]3(C)C[C@H]12,3.99,4.97
C/C=C(\C)C(=O)O[C@H]1[C@@H]2[C@H](C)C(=O)O[C@@H]2C[C@@H](C)[C@@H]2C=CC(=O)[C@]21C,4.72,5.59
C=C1C(=O)O[C@@H]2C[C@@H](C)[C@@H]3C=CC(=O)[C@@]3(C)[C@@H](OC(=O)CC(C)C)[C@H]12,5.49,6.14
C=C1C(=O)O[C@H]2C[C@@H](C)[C@@H]3C=CC(=O)[C@@]3(C)[C@@H](OC(C)=O)[C@H]12 [BIGELOVIN],5.70,6.44
C=C1C(=O)O[C@H]2C[C@@H](C)[C@@H]3C=CC(=O)[C@@]3(C)[C@H](O)[C@H]12 [MEXICANIN I],5.57,6.25
C=C1C(=O)O[C@@H]2C[C@@H](C)[C@@H]3[C@@H](O)C[C@@H](O)[C@@]3(C)C[C@H]12,–,4.82
CC(=O)O[C@H]1[C@@H]2[C@H](C)C(=O)O[C@@H]2C[C@@H](C)[C@@H]2C=CC(=O)[C@]21C,4.37,5.46
